# From ChEMBL document CHEMBL1152825, “Pseudomonas aeruginosa may accumulate drug resistance mechanisms without losing its ability to cause bloodstream infections” (2007)
# Experiments:
# [1] = test system: Pseudomonas aeruginosa; experiment: Antibacterial activity against Pseudomonas aeruginosa clinical isolates assessed as resistant rate by macrodilution technique; format: functional
# [2] = test system: Pseudomonas aeruginosa; experiment: Antibacterial activity against Pseudomonas aeruginosa clinical isolate by macrodilution technique; format: functional
# [3] = test system: Pseudomonas aeruginosa; experiment: Antibacterial activity against wild type Pseudomonas aeruginosa PAO1 by macrodilution technique; format: functional
# Summary of the method: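 Wild-type reference strain PAO1. MIC by agar macrodilution on Mueller-Hinton agar with calibrated divalent cations. It served as the baseline for defining a ≥fourfold MIC increase in clinical isolates, and as the expression reference in RT-PCR.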
# [4] = test system: Pseudomonas aeruginosa; experiment: Antibacterial activity against wild type Pseudomonas aeruginosa isolate by macrodilution technique; format: functional
# Summary of the method: (§1)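 MICs by agar macrodilution on Mueller-Hinton agar with calibrated divalent cations. Isolates were graded susceptible, intermediate or resistant by CLSI breakpoints. Resistance was defined as a ≥fourfold MIC rise over reference strain PAO1. Resistance mechanisms were assigned by RT-PCR (PAO1-derived overexpressing mutants as controls) and gene complementation.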
# [5] = test system: Pseudomonas aeruginosa; experiment: Antibacterial activity against aminoglycoside-resistant Pseudomonas aeruginosa isolate expressing MexXY-OprM pump by macrodilution technique; format: functional
# Summary of the method: as §1, with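 “Bloodstream P. aeruginosa isolates from patients in six French teaching hospitals (1999–2004). MICs” for “MICs”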
# [6] = test system: Pseudomonas aeruginosa; experiment: Antibacterial activity against MexXY-OprM pump-independent aminoglycoside-resistant Pseudomonas aeruginosa isolate by macrodilution technique; format: functional
# Summary of the method: as §1, with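 “Bloodstream P. aeruginosa isolates from patients in six French teaching hospitals (1999–2004). MICs” for “MICs”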
# [7] = test system: Pseudomonas aeruginosa; experiment: Antibacterial activity against aminoglycoside-resistant Pseudomonas aeruginosa isolate expressing MexXY-OprM pump, ANT(2'')-1 by macrodilution technique; format: functional
# Summary of the method: as §1, with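 “Bloodstream P. aeruginosa isolates from patients in six French teaching hospitals (1999–2004). MICs” for “MICs”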
# [8] = test system: Pseudomonas aeruginosa; experiment: Antibacterial activity against aminoglycoside-resistant Pseudomonas aeruginosa isolate expressing MexXY-OprM pump, AAC(6')-1 by macrodilution technique; format: functional
# Summary of the method: as §1, with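 “Bloodstream P. aeruginosa isolates from patients in six French teaching hospitals (1999–2004). MICs” for “MICs”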
# [9] = test system: Pseudomonas aeruginosa; experiment: Antibacterial activity against aminoglycoside-resistant Pseudomonas aeruginosa isolate expressing ANT(2'')-1 by macrodilution technique; format: functional
# Summary of the method: as §1, with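 “Bloodstream P. aeruginosa isolates from patients in six French teaching hospitals (1999–2004). MICs” for “MICs”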
# [10] = test system: Pseudomonas aeruginosa; experiment: Antibacterial activity against aminoglycoside-resistant Pseudomonas aeruginosa isolate expressing AAC(6')-1, ANT(2'')-1 by macrodilution technique; format: functional
# Summary of the method: as §1, with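 “Bloodstream P. aeruginosa isolates from patients in six French teaching hospitals (1999–2004). MICs” for “MICs”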
# [11] = test system: Pseudomonas aeruginosa; experiment: Antibacterial activity against aminoglycoside-resistant Pseudomonas aeruginosa isolate expressing MexXY-OprM pump, AAC(6')-1, ANT(2'')-1 by macrodilution technique; format: functional
# Summary of the method: as §1, with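 “Bloodstream P. aeruginosa isolates from patients in six French teaching hospitals (1999–2004). MICs” for “MICs”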
# [12] = test system: Pseudomonas aeruginosa; experiment: Antibacterial activity against aminoglycoside-resistant Pseudomonas aeruginosa isolate expressing MexXY-OprM pump, AAC(3')-1 by macrodilution technique; format: functional
# Summary of the method: as §1, with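 “Bloodstream P. aeruginosa isolates from patients in six French teaching hospitals (1999–2004). MICs” for “MICs”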
# [13] = test system: Pseudomonas aeruginosa; experiment: Antibacterial activity against aminoglycoside-resistant Pseudomonas aeruginosa isolate expressing MexXY-OprM pump, AAC(6')-1, AAC(3')-1 by macrodilution technique; format: functional
# Summary of the method: as §1, with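 “Bloodstream P. aeruginosa isolates from patients in six French teaching hospitals (1999–2004). MICs” for “MICs”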
# [14] = test system: Pseudomonas aeruginosa; experiment: Antibacterial activity against aminoglycoside-resistant Pseudomonas aeruginosa isolate expressing AAC(6')-1 by macrodilution technique; format: functional
# Summary of the method: as §1, with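 “Bloodstream P. aeruginosa isolates from patients in six French teaching hospitals (1999–2004). MICs” for “MICs”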
# [15] = test system: Pseudomonas aeruginosa; experiment: Antibacterial activity against Pseudomonas aeruginosa clinical isolates assessed as susceptible rate by macrodilution technique; format: functional
# [16] = test system: Pseudomonas aeruginosa; experiment: Antibacterial activity against beta-lactams resistant Pseudomonas aeruginosa isolate expressing AmpC, MexAB-OprM pump by macrodilution technique; format: functional
# Summary of the method: as §1, with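 “Bloodstream P. aeruginosa isolates from patients in six French teaching hospitals (1999–2004). MICs” for “MICs”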
# [17] = test system: Pseudomonas aeruginosa; experiment: Antibacterial activity against beta-lactams resistant Pseudomonas aeruginosa isolate expressing MexXY-OprM pump, TEM-2 by macrodilution technique; format: functional; summary of the method: as §1
# [18] = test system: Pseudomonas aeruginosa; experiment: Antibacterial activity against beta-lactams resistant Pseudomonas aeruginosa isolate expressing MexAB-OprM pump by macrodilution technique; format: functional; summary of the method: as §1
# [19] = test system: Pseudomonas aeruginosa; experiment: Antibacterial activity against beta-lactams resistant Pseudomonas aeruginosa isolate expressing MexAB-OprM pump, MexXY-OprM pump by macrodilution technique; format: functional; summary of the method: as §1
# [20] = test system: Pseudomonas aeruginosa; experiment: Antibacterial activity against beta-lactams resistant Pseudomonas aeruginosa isolate expressing OXA2 by macrodilution technique; format: functional; summary of the method: as §1
# [21] = test system: Pseudomonas aeruginosa; experiment: Antibacterial activity against beta-lactams resistant Pseudomonas aeruginosa isolate expressing AmpC, MexAB-OprM pump, MexXY-OprM pump by macrodilution technique; format: functional; summary of the method: as §1
# [22] = test system: Pseudomonas aeruginosa; experiment: Antibacterial activity against beta-lactams resistant Pseudomonas aeruginosa isolate expressing AmpC by macrodilution technique; format: functional; summary of the method: as §1
# [23] = test system: Pseudomonas aeruginosa; experiment: Antibacterial activity against beta-lactams resistant Pseudomonas aeruginosa isolate expressing MexXY-OprM pump by macrodilution technique; format: functional; summary of the method: as §1
# [24] = test system: Pseudomonas aeruginosa; experiment: Antibacterial activity against beta-lactams resistant Pseudomonas aeruginosa isolate expressing AmpC, MexXY-OprM pump by macrodilution technique; format: functional; summary of the method: as §1
# [25] = test system: Pseudomonas aeruginosa; experiment: Antibacterial activity against beta-lactams resistant OprD-deficient Pseudomonas aeruginosa isolate by macrodilution technique; format: functional; summary of the method: as §1
# [26] = test system: Pseudomonas aeruginosa; experiment: Antibacterial activity against beta-lactams resistant Pseudomonas aeruginosa isolate expressing PSE-1, MexXY-OprM pump by macrodilution technique; format: functional; summary of the method: as §1
# [27] = test system: Pseudomonas aeruginosa; experiment: Antibacterial activity against beta-lactams resistant Pseudomonas aeruginosa isolate expressing AmpC, PSE-1, MexXY-OprM pump by macrodilution technique; format: functional; summary of the method: as §1
# [28] = test system: Pseudomonas aeruginosa; experiment: Antibacterial activity against beta-lactams resistant Pseudomonas aeruginosa isolate expressing PSE-1 by macrodilution technique; format: functional; summary of the method: as §1
# [29] = test system: Pseudomonas aeruginosa; experiment: Antibacterial activity against beta-lactams resistant Pseudomonas aeruginosa isolate expressing AmpC, MexXY-OprM pump, TEM-2 by macrodilution technique; format: functional; summary of the method: as §1
# [30] = test system: Pseudomonas aeruginosa; experiment: Antibacterial activity against fluoroquinolone-resistant Pseudomonas aeruginosa isolate with GyrA mutant by macrodilution technique
Molecule,Activity [1] [%],MIC50 [2] [µg/mL],MIC90 [2] [µg/mL],MIC [3] [µg/mL],MIC [4] [µg/mL],MIC [5] [µg/mL],MIC [6] [µg/mL],MIC [7] [µg/mL],MIC [8] [µg/mL],MIC [9] [µg/mL],MIC [10] [µg/mL],MIC [11] [µg/mL],MIC [12] [µg/mL],MIC [13] [µg/mL],MIC [14] [µg/mL],Activity [15] [%],MIC [16] [µg/mL],MIC [17] [µg/mL],MIC [18] [µg/mL],MIC [22] [µg/mL],also measured
CCN[C@@H]1C[C@H](N)[C@@H](O[C@H]2OC(CN)=CC[C@H]2N)[C@H](O)[C@H]1O[C@H]1OC[C@](C)(O)[C@H](NC)[C@H]1O [NETILMICIN],15,8,32,4,4,16,16,16,> 128,8,> 128,> 128,16,> 128,> 128,56.7,,,,,
C[C@H]1[C@H](NC(=O)/C(=N\OC(C)(C)C(=O)O)c2csc(N)n2)C(=O)N1S(=O)(=O)O [AZTREONAM],,,,,,,,,,,,,,,,,8,8,,,
CO/N=C(\C(=O)N[C@@H]1C(=O)N2C(C(=O)[O-])=C(C[N+]3(C)CCCC3)CS[C@H]12)c1csc(N)n1,,,,,,,,,,,,,,,,,8,,8,8,MIC [19]: 8 µg/mL; MIC [20]: 2 µg/mL; MIC [21]: 8 µg/mL
GENTAMICIN,25,4,128,2,4,8,8,128,128,> 128,128,128,128,128,128,53.3,,,,,
CC(C)(O/N=C(\C(=O)N[C@@H]1C(=O)N2C(C(=O)[O-])=C(C[n+]3ccccc3)CS[C@H]12)c1csc(N)n1)C(=O)O [CEFTAZIDIME],3.3,2,8,1,,,,,,,,,,,,90,4,8,4,16,MIC [23]: 2 µg/mL; MIC [24]: 8 µg/mL; MIC [25]: 2 µg/mL; MIC [26]: 2 µg/mL; MIC [27]: 8 µg/mL; MIC [28]: 2 µg/mL; MIC [19]: 2 µg/mL; MIC [29]: 32 µg/mL; MIC [20]: 2 µg/mL; MIC [21]: 16 µg/mL
NC[C@H]1O[C@H](O[C@H]2[C@H](O)[C@@H](O[C@H]3O[C@H](CO)[C@@H](O)[C@H](N)[C@H]3O)[C@H](N)C[C@@H]2N)[C@H](N)C[C@@H]1O [TOBRAMYCIN],21.7,1,> 64,0.5,1,2,2,> 64,> 64,16,64,64,2,> 64,32,77.5,,,,,
CC1(C)S[C@@H]2[C@H](NC(=O)[C@H](C(=O)O)c3ccsc3)C(=O)N2[C@H]1C(=O)O [TICARCILLIN],10.8,32,256,16,16,,,,,,,,,,,77.5,128,> 256,128,64,MIC [23]: 16 µg/mL; MIC [24]: 128 µg/mL; MIC [25]: 16 µg/mL; MIC [26]: > 256 µg/mL; MIC [27]: > 256 µg/mL; MIC [28]: > 256 µg/mL; MIC [19]: 128 µg/mL; MIC [29]: > 256 µg/mL; MIC [20]: 128 µg/mL; MIC [21]: 128 µg/mL
O=C(O)c1cn(C2CC2)c2cc(N3CCNCC3)c(F)cc2c1=O [CIPROFLOXACIN],,,,,,,,,,,,,,,,,,,,,MIC [30]: 16 µg/mL
C[C@@H](O)[C@H]1C(=O)N2C(C(=O)O)=C(SCCNC=N)C[C@H]12 [IMIPENEM ANHYDROUS],10.8,2,16,1,,,,,,,,,,,,82.5,,,4,8,MIC [23]: 8 µg/mL; MIC [24]: 16 µg/mL; MIC [25]: 8 µg/mL; MIC [26]: 64 µg/mL
NCC[C@H](O)C(=O)N[C@@H]1C[C@H](N)[C@@H](O[C@H]2O[C@H](CN)[C@@H](O)[C@H](O)[C@H]2O)[C@H](O)[C@H]1O[C@H]1O[C@H](CO)[C@@H](O)[C@H](N)[C@H]1O [AMIKACIN],1.7,4,16,4,4,8,8,8,32,4,16,16,8,128,16,93.3,,,,,
